Assays:
HL-60 = experiment: Cytotoxicity against human HL60 cells incubated for 48 hrs by MTT assay; assay type: functional, cell-based; conditions: HL-60, 48 h
Summary of the method: (§1)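 Human tumour lines (HL-60 leukemia, Hep3B liver, H460 lung, A498 renal, COLO205 colon, 2774 and SK-OV-3 ovarian) and normal Detroit 551 skin fibroblasts were exposed to a range of concentrations for 48 h. IC50 is the concentration giving 50% proliferation inhibition, as the mean of three independent determinations.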

[1] = Cytotoxicity against human Hep3B cells incubated for 48 hrs by MTT assay; assay type: functional, cell-based, Hep 3B2; summary of the method: as §1
[2] = Cytotoxicity against human H460 cells incubated for 48 hrs by MTT assay; assay type: functional, cell-based; conditions: NCI-H460, 48 h; summary of the method: as §1
A498 = experiment: Cytotoxicity against human A498 cells incubated for 48 hrs by MTT assay; assay type: functional, cell-based; conditions: A498, 48 h
COLO 205 = experiment: Cytotoxicity against human COLO205 cells incubated for 48 hrs by MTT assay; assay type: functional, cell-based; conditions: COLO 205, 48 h; summary of the method: as §1
[3] = Cytotoxicity against human 2774 cells incubated for 48 hrs by MTT assay; assay type: functional, cell-based; summary of the method: as §1
SK-OV-3 = experiment: Cytotoxicity against human SKOV3 cells incubated for 48 hrs by MTT assay; assay type: functional, cell-based; conditions: SK-OV-3, 48 h; summary of the method: as §1
Detroit 551 = experiment: Cytotoxicity against human Detroit 551 cells incubated for 48 hrs by MTT assay; assay type: cell-based; conditions: Detroit 551, 48 h; summary of the method: as §1

Structure (SMILES)	IC50 (HL-60) [µM]	IC50 [1] [µM]	IC50 [2] [µM]	IC50 (A498) [µM]	IC50 (COLO 205) [µM]	IC50 [3] [µM]	IC50 (SK-OV-3) [µM]	IC50 (Detroit 551) [µM]
CCOC(=O)c1cc2c3ccccc3n(Cc3cc(OC)c(OC)c(OC)c3)c2cn1	21.9	> 100	> 100	> 100	> 100	> 100	> 100	> 100
O=C(O)c1cc2c3ccccc3n(Cc3ccc(Cl)cc3)c2cn1	3.9	1.2	15.1	9.9	26.5			
CCOC(=O)c1cc2c3ccccc3n(Cc3ccccn3)c2cn1	> 100	> 100	> 100	46.3	38.7			> 100
CCOC(=O)c1cc2c3ccccc3n(Cc3cccc(OC)c3)c2cn1				21.6	26.7	> 100	> 100	
O=C(O)c1cc2c3ccccc3n(Cc3ccccc3)c2cn1	5	4.4	18.5	9.2	31			
O=C(O)C1Cc2c([nH]c3ccccc23)CN1 (stereo unspecified)			> 50	> 50	> 50			

Reference: ChEMBL document CHEMBL3608281, “Synthesis and biological evaluation of novel 3,9-substituted β-carboline derivatives as anticancer agents” (Bioorg Med Chem Lett, 2015)
